According to ChEMBL document CHEMBL4261529, “Rational design and optimization of selenophenes with basic side chains as novel potent selective estrogen receptor modulators (SERMs) for breast cancer therapy” (Medchemcomm, 2017):
Activity calls are given as the source filed them. The rule behind the calls is not given here.

Legend:
MCF7 [1] = assay: Antiproliferative activity against human MCF7 cells after 72 hrs by MTT assay; type: functional, cell-based; conditions: MCF7, 72 h
In short: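 MCF-7 (ATCC), kept in DMEM with 10% FBS, were treated in triplicate for 72 h. IC50 is the average of at least three independent experiments ± SD.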

Homo sapiens = species: Homo sapiens; assay: Ratio of relative binding affinity for human ERalpha LBD to relative binding affinity to human ERbeta LBD
Estrogen receptor [2] = molecular target: T1, Estrogen receptor (Homo sapiens, UniProt P03372); assay: Agonist activity at ERalpha (unknown origin) expressed in HEK293T cells assessed as transcriptional activity after 24 hrs by dual luciferase reporter gene assay; type: cell-based
T1 sequence (P03372 whole entry): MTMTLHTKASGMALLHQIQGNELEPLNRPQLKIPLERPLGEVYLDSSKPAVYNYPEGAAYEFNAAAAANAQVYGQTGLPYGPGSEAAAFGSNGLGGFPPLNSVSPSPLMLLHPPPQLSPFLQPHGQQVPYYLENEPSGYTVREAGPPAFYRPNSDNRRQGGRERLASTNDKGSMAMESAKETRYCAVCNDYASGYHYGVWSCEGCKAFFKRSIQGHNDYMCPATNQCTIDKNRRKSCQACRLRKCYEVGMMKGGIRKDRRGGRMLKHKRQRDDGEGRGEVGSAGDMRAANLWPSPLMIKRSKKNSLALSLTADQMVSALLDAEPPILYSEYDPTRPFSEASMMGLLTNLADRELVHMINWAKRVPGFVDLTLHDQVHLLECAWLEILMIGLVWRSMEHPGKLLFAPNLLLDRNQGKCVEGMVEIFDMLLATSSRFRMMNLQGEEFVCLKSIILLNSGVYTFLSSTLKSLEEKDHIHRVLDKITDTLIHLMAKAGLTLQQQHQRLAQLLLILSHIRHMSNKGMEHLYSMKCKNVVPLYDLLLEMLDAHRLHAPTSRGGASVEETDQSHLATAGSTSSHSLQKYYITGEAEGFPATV

Estrogen receptor [3] = molecular target: T1, Estrogen receptor; assay: Antagonist activity at ERalpha (unknown origin) expressed in HEK293T cells assessed as inhibition of 17beta-estradiol stimulated transcriptional activity after 24 hrs by dual luciferase reporter gene assay; type: cell-based
Estrogen receptor beta [4] = molecular target: T2, Estrogen receptor beta (Homo sapiens, UniProt Q92731); assay: Binding affinity to human ERbeta LBD expressed in Escherichia coli BL21(DE3) after 2 hrs by fluorescence tracer coumestrol based competitive fluorometric binding assay relative to 17beta-estradiol
[5] = molecular target: T3, Estrogen receptor (Homo sapiens) (UniProt P03372); assay: Binding affinity to human ERalpha LBD expressed in Escherichia coli BL21(DE3) after 2 hrs by fluorescence tracer coumestrol based competitive fluorometric binding assay relative to 17beta-estradiol
T3 sequence (whole entry): T1 sequence (P03372 whole entry)

Estrogen receptor beta [6] = molecular target: T2, Estrogen receptor beta; assay: Antagonist activity at ERbeta (unknown origin) expressed in HEK293T cells assessed as inhibition of 17beta-estradiol stimulated transcriptional activity after 24 hrs by dual luciferase reporter gene assay; type: cell-based
In short: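 HEK293T cells kept in DMEM with 10% FBS, plated in phenol red-free DMEM/10% FBS. Calcium phosphate co-transfection with 300 ng 3×ERE-luciferase reporter and 100 ng ERβ expression vector. Next day, cells stimulated with 10 nM estradiol plus increasing compound doses (up to 10–5 M), in triplicate. Luciferase read after 24 h.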

Estrogen receptor beta [7] = molecular target: T2, Estrogen receptor beta; assay: Antagonist activity at ERbeta (unknown origin) expressed in HEK293T cells assessed as inhibition of 17beta-estradiol stimulated transcriptional activity after 24 hrs by dual luciferase reporter gene assay relative to 17beta-estradiol; type: cell-based
In short: (§1)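 ERβ expression vector (100 ng) plus 300 ng 3×ERE-luciferase reporter, calcium phosphate transfection into HEK293T cells plated in phenol red-free DMEM with 10% FBS. Next day, treated in triplicate with increasing doses (up to 10–5 M). For antagonist mode, 10 nM estradiol was co-added. Luciferase read 24 h later.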

MCF7 [8] = assay: Antiproliferative activity against human MCF7 cells at 50 uM after 5 days in presence of 10 nM 17beta-estradiol by MTT assay; type: functional, cell-based
In short: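 MCF-7 cells were given 50 μM compound with or without 10 nM E2 and cultured 5 days. Viability was expressed relative to untreated cells set at 100%. Mean of three separate experiments ± range.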

Estrogen receptor beta [9] = molecular target: T2, Estrogen receptor beta; assay: Agonist activity at ERbeta (unknown origin) expressed in HEK293T cells assessed as transcriptional activity after 24 hrs by dual luciferase reporter gene assay; type: cell-based; in short: as §1
Estrogen receptor beta [10] = molecular target: T2, Estrogen receptor beta; assay: Agonist activity at ERbeta (unknown origin) expressed in HEK293T cells assessed as transcriptional activity after 24 hrs by dual luciferase reporter gene assay relative to 17beta-estradiol; type: cell-based; in short: as §1

T2 sequence (Q92731 whole entry, the tested form may be a part): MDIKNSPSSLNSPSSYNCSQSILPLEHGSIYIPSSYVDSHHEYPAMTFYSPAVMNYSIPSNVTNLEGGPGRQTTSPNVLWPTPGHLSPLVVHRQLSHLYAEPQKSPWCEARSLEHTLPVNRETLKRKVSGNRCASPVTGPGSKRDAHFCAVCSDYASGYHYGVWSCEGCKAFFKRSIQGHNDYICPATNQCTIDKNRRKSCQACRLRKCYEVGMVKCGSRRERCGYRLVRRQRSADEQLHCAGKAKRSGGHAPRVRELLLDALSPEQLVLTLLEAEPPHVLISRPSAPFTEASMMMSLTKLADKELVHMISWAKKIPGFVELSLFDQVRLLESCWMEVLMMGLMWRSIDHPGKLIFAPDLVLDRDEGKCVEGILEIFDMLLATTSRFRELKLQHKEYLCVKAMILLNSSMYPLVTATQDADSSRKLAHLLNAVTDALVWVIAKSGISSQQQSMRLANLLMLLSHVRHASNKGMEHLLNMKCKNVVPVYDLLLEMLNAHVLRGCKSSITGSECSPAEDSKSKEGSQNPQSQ

| Structure (SMILES) | IC50 (MCF7 [1]) [nM] | Ratio (Homo sapiens) | EC50 (Estrogen receptor [2]) [nM] | IC50 (Estrogen receptor [3]) [nM] | RBA (Estrogen receptor beta [4]) [%] | RBA [5] [%] | IC50 (Estrogen receptor beta [6]) [nM] | Efficacy (Estrogen receptor beta [7]) [%] | Activity (MCF7 [8]) | EC50 (Estrogen receptor beta [9]) [nM] | Efficacy (Estrogen receptor beta [10]) [%] |
| --- | --- | --- | --- | --- | --- | --- | --- | --- | --- | --- | --- |
| Oc1ccc(-c2cc(-c3ccc(OCCN4CCCCC4)cc3)c(-c3ccc(O)cc3)[se]2)cc1 | 7040 | > 10 | 1830 | 779 | < 0.1 | 4.59 | 5390 | 33.8 | – | – | – |
| Oc1ccc(-c2ccc(-c3ccc(OCCN4CCCC4)cc3Cl)[se]2)c(Cl)c1 | 7810 | 0.19 | – | 415 | 23.6 | 4.59 | 299 | 49.4 | – | – | – |
| Oc1ccc(-c2ccc(-c3ccc(O)cc3)[se]2)cc1 | – | – | – | – | 2.87 | 0.61 | – | – | – | – | – |
| Cc1cc(O)ccc1-c1c[se]cc1-c1ccc(OCCN2CCCCC2)cc1C | 15800 | 0.05 | 158 | 237 | 10.2 | 0.56 | 1340 | 43.4 | – | – | – |
| Oc1ccc(-c2c[se]cc2-c2ccc(OCCN3CCCC3)cc2Cl)c(Cl)c1 | 10900 | < 0.1 | – | 769 | 23.3 | < 0.1 | 1160 | 68.1 | – | – | – |
| Oc1ccc(-c2ccc(-c3ccc(OCCN4CCCC4)cc3)[se]2)cc1 | 5770 | 12.2 | 219 | 1210 | 1.02 | 12.4 | 1270 | 83.9 | inactive | – | – |
| Oc1ccc(-c2ccc(-c3ccc(OCCN4CCCC4)cc3F)[se]2)c(F)c1 | > 100000 | > 10 | 136 | – | < 0.1 | 0.76 | 1120 | 92.1 | – | – | – |
| Oc1ccc(-c2cc(-c3ccc(OCCN4CCCC4)cc3)c(-c3ccc(O)cc3)[se]2)cc1 | 4950 | 0.18 | – | 974 | 16.7 | 3.14 | 475 | 49.2 | inactive | – | – |
| Cc1cc(O)ccc1-c1c[se]cc1-c1ccc(OCCN2CCCC2)cc1C | 16600 | 3.6 | – | 179 | 0.46 | 1.65 | 43 | 66.7 | – | – | – |
| Cc1cc(O)ccc1-c1ccc(-c2ccc(OCCN3CCCC3)cc2C)[se]1 | 53800 | 3.37 | – | 874 | 0.58 | 1.96 | 146 | 4.6 | – | 240 | 72.3 |
| Oc1ccc(-c2ccc(-c3ccc(O)cc3Cl)[se]2)c(Cl)c1 | – | 0.48 | – | – | 12.7 | 6.11 | – | – | – | – | – |
| Cc1cc(O)ccc1-c1ccc(-c2ccc(O)cc2C)[se]1 | – | – | – | – | 11.1 | 5.6 | – | – | – | – | – |
| Oc1ccc(-c2ccc(-c3ccc(O)cc3F)[se]2)c(F)c1 | – | – | – | – | 24.3 | 5.9 | – | – | – | – | – |
| Cc1cc(-c2c[se]cc2-c2ccc(O)c(C)c2)ccc1O | – | – | – | – | 0.62 | 0.71 | – | – | – | – | – |
| Cc1cc(O)ccc1-c1cc(-c2ccc(OCCN3CCCC3)cc2)c(-c2ccc(O)cc2C)[se]1 | 7050 | 4.06 | – | 13 | 3.4 | 13.8 | 16 | 170 | – | – | – |
| Oc1ccc(-c2c[se]cc2-c2ccc(OCCN3CCCCC3)cc2Cl)c(Cl)c1 | 14100 | 0.29 | – | 413 | 18.4 | 5.38 | 331 | 37.7 | – | – | – |
| Cc1cc(-c2c[se]cc2-c2ccc(OCCN3CCCCC3)c(C)c2)ccc1O | > 100000 | – | 721 | – | < 0.1 | < 0.1 | 415 | 30.3 | – | – | – |
| Oc1ccc(-c2ccc(-c3ccc(OCCN4CCCCC4)cc3F)[se]2)c(F)c1 | > 100000 | 10.9 | 204 | – | 0.63 | 6.89 | 1940 | 75.4 | – | – | – |
| Oc1ccc(-c2c[se]cc2-c2ccc(O)cc2)cc1 | – | – | – | – | 2.01 | 0.32 | – | – | – | – | – |
| Cc1cc(O)ccc1-c1c[se]cc1-c1ccc(O)cc1C | – | – | – | – | 6.7 | 0.27 | – | – | – | – | – |
| Oc1ccc(-c2c[se]cc2-c2ccc(OCCN3CCCC3)cc2)cc1 | > 100000 | 0.35 | 1000 | – | 5.92 | 2.06 | 102 | 46.7 | – | – | – |
| Oc1ccc(-c2c[se]cc2-c2ccc(OCCN3CCCCC3)c(F)c2)cc1F | 15600 | 0.32 | – | 69 | 15.3 | 4.82 | 540 | 45 | – | – | – |
| Oc1ccc(-c2c[se]cc2-c2ccc(O)c(F)c2)cc1F | – | – | – | – | 1.56 | 0.58 | – | – | – | – | – |
| Cc1cc(O)ccc1-c1ccc(-c2ccc(OCCN3CCCCC3)cc2C)[se]1 | 25300 | < 0.1 | 2370 | 41 | 0.62 | < 0.1 | 1240 | 78.3 | – | – | – |
| Oc1ccc(-c2ccc(-c3ccc(OCCN4CCCCC4)cc3Cl)[se]2)c(Cl)c1 | > 100000 | – | 911 | – | < 0.1 | < 0.1 | 2960 | 24.9 | – | – | – |
| Cc1cc(-c2c[se]cc2-c2ccc(OCCN3CCCC3)c(C)c2)ccc1O | 12800 | 0.34 | 116 | 836 | 5.92 | 2.03 | 5 | 34.1 | – | – | 20.8 |
